Data as given in ChEMBL document CHEMBL1133980, “New inhibitors of the thioredoxin-thioredoxin reductase system based on a naphthoquinone spiroketal natural product lead” (Bioorg Med Chem Lett, 2001).

Tests used:
MDA-MB-231 = test: Ability to inhibit the growth of MDA-MB-231 cell line; format: functional, cell-based; conditions: Homo sapiens
In short: (§1)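 MCF-7 (ER+, p53 replete) and MDA-MB-231 (ER−, p53 deficient) human breast cancer cells were seeded at 4000/well and left to attach overnight. They were then exposed to compound (0.1–30 μM) or 0.1% DMSO vehicle for 72 h. Medium was changed to serum-free medium with 0.1% MTT, incubated 3 h in the dark, and cell number read at 540 nm.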

MCF7 = test: Ability to inhibit the growth of MCF-7 cell line; format: functional, cell-based; conditions: Homo sapiens; in short: as §1
Thioredoxin reductase [1] = target: T1, Thioredoxin reductase (Homo sapiens, UniProt Q16881+Q9NNW7+Q86VQ6); test: Inhibition of thioredoxin reductase; format: protein assay
In short: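 Human placental TrxR (final 1.0 μM) in HEPES pH 7.2/EDTA buffer was added to diluted compound. Reaction started with NADPH (final 1 mM) and DTNB (final 10 mM) at 37 °C. A405 for DTNB reduction read every 10 s and initial rates taken. IC50 from five concentrations (0.1–50 μM).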

Thioredoxin reductase [2] = target: T1, Thioredoxin reductase; test: Inhibition of thioredoxin-1/thioredoxin reductase system; format: functional
In short: (§2)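 Insulin reduction by human placental TrxR plus recombinant human Trx-1 (final 1.0 μM TrxR, 0.8 μM Trx-1) in 100 mM HEPES pH 7.2, 5 mM EDTA with 1 mM NADPH and 2.5 mg/mL bovine insulin, 30 min, 37 °C. Stopped with 6 M guanidine-HCl/Tris pH 8.0/10 mM DTNB; A405 read. IC50 from five concentrations (0.1–50 μM).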

[3] = Compound was tested for its ability to inhibit thioredoxin-1/thioredoxin reductase system; set-up: species or system Homo sapiens; in short: as §2

Compound	IC50 (MDA-MB-231) [µM]	IC50 (MCF7) [µM]	IC50 (Thioredoxin reductase [1]) [µM]	IC50 (Thioredoxin reductase [2]) [µM]	IC50 [3] [µM]
C=C(C)COc1cccc2c1C(=O)C=CC21Oc2cccc3cccc(c23)O1	8.2	7.8	> 50	4.8	–
C/C=C(\C)COc1cccc2c1C(=O)C=CC21Oc2cccc3cccc(c23)O1	5.3	4.3	–	> 50	–
O=C1C=CC2(Oc3cccc4cccc(c34)O2)c2cccc(OCc3ccc(-c4cccc(C(F)(F)F)c4)o3)c21	5.2	5.5	> 50	42.4	–
C/C=C/COc1cccc2c1C(=O)C=CC21Oc2cccc3cccc(c23)O1	2.9	1.3	–	> 50	–
O=C1C=CC2(Oc3cccc4cccc(c34)O2)c2cccc(OCc3ccc(Cl)cc3)c21	8	> 10	> 50	> 50	–
O=C1[C@@H]2O[C@@H]2C2(Oc3cccc4cccc(c34)O2)[C@@]23O[C@@]12CCCC3=O	8.2	4.6	–	> 50	–
O=C1C=CC2(Oc3cccc4cccc(c34)O2)c2cccc(OCc3ccc(-c4ccccc4C(F)(F)F)o3)c21	4.9	5	> 50	> 50	–
C#CCOc1cccc2c1C(=O)C=CC21Oc2cccc3cccc(c23)O1	4.7	4.3	> 50	13.4	–
COc1ccc(COc2cccc3c2C(=O)C=CC32Oc3cccc4cccc(c34)O2)cc1	2.2	0.7	> 50	> 50	–
O=C1C=CC2(Oc3cccc4cccc(c34)O2)c2cccc(OCCc3ccccc3)c21	4.6	3.9	–	> 50	–
O=C1C=CC2(Oc3cccc4cccc(c34)O2)C2=C1CCCC2=O	6.4	3.8	–	2.1	–
O=C1C=C[C@H](O)[C@@]23O[C@@]12C1(Oc2cccc4cccc(c24)O1)[C@@H]1O[C@@H]1[C@@H]3O	2	1.5	13.5	4.5	–
O=C1C=CC2(Oc3cccc4cccc(c34)O2)c2cccc(OCc3ccncc3)c21	7.3	8	> 50	> 50	–
O=C1C=CC2(Oc3cccc4cccc(c34)O2)C2=C1[C@@H](O)C1C3C=CC(C3)C1[C@H]2O (some centres not stated)	2.1	1.3	–	8	–
O=C1C=CC2(Oc3cccc4cccc(c34)O2)c2cccc(OCc3ccco3)c21	2.5	1.1	–	> 50	–
O=C1C=CC2(Oc3cccc4cccc(c34)O2)C23OC12CCCC3=O (configuration not stated)	3.4	1.3	–	44	–
CC(C)=CCOc1cccc2c1C(=O)C=CC21Oc2cccc3cccc(c23)O1	3.6	2	–	> 50	–
O=C1C=CC2(Oc3cccc4cccc(c34)O2)c2cccc(OCc3ccc(Br)cc3)c21	9.3	> 10	> 50	> 50	–

Compound	IC50 (MDA-MB-231) [µM]	IC50 (MCF7) [µM]	IC50 (Thioredoxin reductase [1]) [µM]	IC50 (Thioredoxin reductase [2]) [µM]	IC50 [3] [µM]
O=C1CCCC2=C1C1(Oc3cccc4cccc(c34)O1)C1OC1C2=O (configuration not stated)	23	4.6	–	12.2	–
COc1cccc(COc2cccc3c2C(=O)C=CC32Oc3cccc4cccc(c34)O2)c1	2.7	2.3	–	> 50	–
O=C1C=CC2(Oc3cccc4cccc(c34)O2)c2cccc(OC/C=C/c3ccccc3)c21	7.5	7.9	–	> 50	–
CC(C)=CCC/C(C)=C/COc1cccc2c1C(=O)C=CC21Oc2cccc3cccc(c23)O1	2	4.6	–	–	> 50
O=C1C=CC2(Oc3cccc4cccc(c34)O2)c2cccc(OCc3ccoc3)c21	2	2	> 50	23.2	–
O=C1C=CC2(Oc3cccc4cccc(c34)O2)c2cccc(OCc3ccc(-c4ccc(Br)cc4)o3)c21	7.8	5.7	20.1	10.2	–
O=C1C=CC2(Oc3cccc4cccc(c34)O2)c2cccc(OCc3ccc(-c4ccccc4Cl)o3)c21	> 10	> 10	> 50	> 50	–
O=C1C=CC2(Oc3cccc4cccc(c34)O2)c2cccc(OCc3ccc(-c4cccc(Cl)c4)o3)c21	> 10	> 10	> 50	> 50	–
O=C1C=CC2(Oc3cccc4cccc(c34)O2)c2cccc(OCc3ccccn3)c21	2.8	2	> 50	41.8	–
C/C=C(/C)COc1cccc2c1C(=O)C=CC21Oc2cccc3cccc(c23)O1	4.5	1.9	–	> 50	–
C=CCOc1cccc2c1C(=O)C=CC21Oc2cccc3cccc(c23)O1	2.7	2	> 50	23.2	–
O=C1[C@@H]2O[C@@H]2C2(Oc3cccc4cccc(c34)O2)[C@]23O[C@]12CCCC3=O	2.9	2.8	–	13.5	–
CC/C=C/CCOc1cccc2c1C(=O)C=CC21Oc2cccc3cccc(c23)O1	9.2	> 30	–	> 50	–
O=C1C=CC2(OCCO2)c2cccc(O)c21	4.3	4.2	8.8	3.4	–
CCCCCCOc1cccc2c1C(=O)C=CC21Oc2cccc3cccc(c23)O1	13.6	13.4	–	> 50	–
O=C1C=CC2(Oc3cccc4cccc(c34)O2)c2cccc(O)c21	2.4	1	12	0.35	–
O=C1C=CC2(Oc3cccc4cccc(c34)O2)c2cccc(OCc3cccnc3)c21	1.4	1.5	> 50	> 50	–
COc1cccc2c1C(=O)C=CC21OCCCO1	5	4.4	> 50	40.2	–
